For assay [1], the target named is T1, Transient receptor potential cation channel subfamily V member 1 (Homo sapiens, UniProt Q8NER1). In words: Binding affinity towards human vanilloid receptor subtype 1 expressed in HEK293 cell membrane using [3H]-RTX as radioligand. It is filed as cell membranes. Summed up:
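Membranes from hVR1/HEK293 cells homogenized twice with a Polytron in 20 mM HEPES pH 7.4 with 5.8 mM NaCl, 320 mM sucrose, 2 mM MgCl2, 0.75 mM CaCl2 and 5 mM KCl. Spun at 3000 rpm for 10 min; supernatant spun at 18,000 rpm for 20 min; pellet taken up in assay buffer.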

Assay [2] concerns the target T1, Transient receptor potential cation channel subfamily V member 1. In words: Antagonistic activity towards human vanilloid receptor subtype 1 expressed in HEK293 cell […], as inhibition of agonist-induced intracellular [Ca2+] levels. Type of assay: functional, cell-based.

T1 sequence (Q8NER1 whole entry): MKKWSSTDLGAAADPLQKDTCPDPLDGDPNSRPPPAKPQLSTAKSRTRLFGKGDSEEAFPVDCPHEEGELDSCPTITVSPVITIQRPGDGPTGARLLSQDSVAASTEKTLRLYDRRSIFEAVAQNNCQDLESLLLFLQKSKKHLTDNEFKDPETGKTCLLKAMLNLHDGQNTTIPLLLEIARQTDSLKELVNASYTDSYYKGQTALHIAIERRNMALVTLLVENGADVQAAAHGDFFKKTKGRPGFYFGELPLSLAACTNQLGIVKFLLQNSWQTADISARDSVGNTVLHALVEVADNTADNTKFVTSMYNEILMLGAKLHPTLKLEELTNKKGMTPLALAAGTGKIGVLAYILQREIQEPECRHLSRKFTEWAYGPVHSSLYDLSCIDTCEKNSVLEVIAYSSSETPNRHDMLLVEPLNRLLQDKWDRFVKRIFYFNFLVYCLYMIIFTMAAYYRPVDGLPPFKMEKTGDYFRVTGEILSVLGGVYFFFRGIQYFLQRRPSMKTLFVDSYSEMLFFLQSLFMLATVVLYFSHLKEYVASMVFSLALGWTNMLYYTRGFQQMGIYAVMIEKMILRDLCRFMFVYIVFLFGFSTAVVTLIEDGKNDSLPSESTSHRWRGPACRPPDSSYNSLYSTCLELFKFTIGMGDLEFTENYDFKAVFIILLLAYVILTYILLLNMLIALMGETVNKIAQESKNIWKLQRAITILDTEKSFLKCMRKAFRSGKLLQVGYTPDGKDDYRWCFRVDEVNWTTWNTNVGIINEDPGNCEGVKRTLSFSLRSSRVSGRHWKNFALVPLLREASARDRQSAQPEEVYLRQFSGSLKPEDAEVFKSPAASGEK

In turn, `O=C(NCc1ccc(OC(F)(F)F)cc1)Nc1cccc2cnccc12` showed a Ki in assay [1] of 0.0013 µM. In assay [2], the IC50 is 0.003 µM. Molecule `O=C(NCc1ccc(Cl)cc1)Nc1cccc2cnccc12` displayed a 50% inhibitory concentration (IC50) in assay [2] of 0.006 µM.

As for `CCCCCc1ccc(C(=O)Nc2cccc3cnccc23)cc1`, in assay [1], the inhibition constant Ki was 0.071 µM. This molecule also gave a half-inhibitory concentration (IC50) in assay [2] of 2.4 µM.

`O=C(NCc1ccc(Cl)c(C(F)(F)F)c1)Nc1cccc2cnccc12`: the affinity in assay [1], expressed as Ki, was 0.0008 µM. The molecule further registered a half-inhibitory concentration (IC50) in assay [2] of 0.006 µM. `O=C(NCCc1ccc(C(F)(F)F)cc1)Nc1cccc2cnccc12`: the affinity in assay [1] corresponds to a Ki of 0.022 µM. Also, the IC50 in assay [2] was 0.019 µM.

For the molecule `O=C(NCCc1ccc(Cl)c(Cl)c1)Nc1cccc2cnccc12`, in assay [1], the Ki turned out to be 0.017 µM. The molecule also came in with a half-maximal inhibitory concentration (IC50) in assay [2] of 0.01 µM. With `O=C(NCCc1ccccc1)Nc1cccc2cnccc12`, in assay [2], the IC50 turned out to be 1 µM. This lies in the single-digit micromolar range.

In the case of `COc1ccc(CCNC(=O)Nc2cccc3cnccc23)cc1`, the concentration for half-maximal inhibition (IC50) in assay [2] is 0.68 µM. `O=C(NCc1ccc(C(F)(F)F)cc1)Nc1cccc2cnccc12` gave a Ki in assay [1] of 0.005 µM. The molecule further returned an IC50 in assay [2] of 0.003 µM.

In assay [1], `O=C(Nc1ccc(Cl)c(Cl)c1)Nc1cccc2cnccc12` came in with an inhibition constant Ki of 0.017 µM. Also, the IC50 in assay [2] turned out to be 0.17 µM. For `O=C(CCc1ccc(C(F)(F)F)cc1)Nc1cccc2cnccc12` the same measures were 0.06 µM and 0.038 µM. Regarding `CCC(C)(C)c1ccc(CCC(=O)Nc2cccc3cnccc23)cc1`, in assay [1], the affinity, expressed as Ki, was 0.004 µM. Also, in assay [2], the IC50 stood at 0.013 µM. For `O=C(NCc1ccc(Cl)c(Cl)c1)Nc1cccc2cnccc12` the same measures were 0.009 µM and 0.004 µM.

As for `CC(C)(C)c1ccc(/C=C/C(=O)Nc2cccc3cnccc23)cc1`, the Ki in assay [1] was determined as 0.0012 µM. The same molecule registered an IC50 in assay [2] of 0.005 µM. On to `O=C(NCCc1ccc(OC(F)(F)F)cc1)Nc1cccc2cnccc12`, for which the half-maximal inhibitory concentration (IC50) in assay [2] was 0.011 µM. As to `CCCCc1ccc(NC(=O)Nc2cccc3cnccc23)cc1`, in assay [1], the affinity corresponds to a Ki of 0.33 µM. The same molecule came in with an IC50 in assay [2] of 0.49 µM. Consider `O=C(/C=C/c1ccccc1)Nc1cccc2cnccc12`, for which the IC50 in assay [2] was determined as 1.5 µM. This lies in the single-digit micromolar range. In assay [1], `O=C(Nc1cccc(C(F)(F)F)c1)Nc1cccc2cnccc12` showed a Ki of 0.019 µM. This molecule had an IC50 in assay [2] of 0.032 µM.

In assay [2], `O=C(NCCc1cccc(C(F)(F)F)c1)Nc1cccc2cnccc12` had an IC50 of 0.019 µM. For `CC(C)(C)c1ccc(CCC(=O)Nc2cccc3cnccc23)cc1`, the inhibitory constant (Ki) in assay [1] came out at 0.011 µM. In assay [2], this molecule registered an IC50 of 0.41 µM. For `O=C(Nc1cc(C(F)(F)F)cc(C(F)(F)F)c1)Nc1cccc2cnccc12`, the affinity in assay [1] corresponds to a Ki of 0.0014 µM. The molecule further yielded an IC50 in assay [2] of 0.032 µM. On to `O=C(NCc1cccc(C(F)(F)F)c1)Nc1cccc2cnccc12`, for which the affinity in assay [1] corresponds to a Ki of 0.023 µM. In assay [2], this molecule had a concentration for half-maximal inhibition (IC50) of 0.011 µM.

Turning to `CC(C)(C)c1ccc(CNC(=O)Nc2cccc3cnccc23)cc1`, in assay [1], the inhibition constant (Ki) was found to be 0.0003 µM. In assay [2], this molecule had a half-inhibitory concentration (IC50) of 0.003 µM. Molecule `COc1ccc(CNC(=O)Nc2cccc3cnccc23)cc1` came in with an IC50 in assay [2] of 0.045 µM. In assay [2], `CC(C)(C)c1ccc(CCNC(=O)Nc2cccc3cnccc23)cc1` showed an IC50 of 0.003 µM.

Broadly, the Ki is the dissociation constant of the complex between target and ligand, obtained from inhibition or displacement. As usually defined, the IC50 is the concentration that inhibits the measured activity by half. Read a low IC50 as greater potency.

The values are drawn from ChEMBL document CHEMBL1148422, “N-isoquinolin-5-yl-N'-aralkyl-urea and -amide antagonists of human vanilloid receptor 1” (Bioorg Med Chem Lett, 2004).
